From ChEMBL document CHEMBL4311956, “A Qualified Success: Discovery of a New Series of ATAD2 Bromodomain Inhibitors with a Novel Binding Mode Using High-Throughput Screening and Hit Qualification” (J Med Chem, 2019)
The source made the active and inactive calls. No cut-off for these calls is given here.

Columns and labels:
[1] = target: T1, ATPase family AAA domain-containing protein 2 (Homo sapiens) (UniProt Q6PL18); test: Binding affinity to 15N-labelled ATAD2 (981 to 1108 residues) (unknown origin) at 100 uM by 1H-15N HSQC NMR analysis
T1 sequence (whole entry): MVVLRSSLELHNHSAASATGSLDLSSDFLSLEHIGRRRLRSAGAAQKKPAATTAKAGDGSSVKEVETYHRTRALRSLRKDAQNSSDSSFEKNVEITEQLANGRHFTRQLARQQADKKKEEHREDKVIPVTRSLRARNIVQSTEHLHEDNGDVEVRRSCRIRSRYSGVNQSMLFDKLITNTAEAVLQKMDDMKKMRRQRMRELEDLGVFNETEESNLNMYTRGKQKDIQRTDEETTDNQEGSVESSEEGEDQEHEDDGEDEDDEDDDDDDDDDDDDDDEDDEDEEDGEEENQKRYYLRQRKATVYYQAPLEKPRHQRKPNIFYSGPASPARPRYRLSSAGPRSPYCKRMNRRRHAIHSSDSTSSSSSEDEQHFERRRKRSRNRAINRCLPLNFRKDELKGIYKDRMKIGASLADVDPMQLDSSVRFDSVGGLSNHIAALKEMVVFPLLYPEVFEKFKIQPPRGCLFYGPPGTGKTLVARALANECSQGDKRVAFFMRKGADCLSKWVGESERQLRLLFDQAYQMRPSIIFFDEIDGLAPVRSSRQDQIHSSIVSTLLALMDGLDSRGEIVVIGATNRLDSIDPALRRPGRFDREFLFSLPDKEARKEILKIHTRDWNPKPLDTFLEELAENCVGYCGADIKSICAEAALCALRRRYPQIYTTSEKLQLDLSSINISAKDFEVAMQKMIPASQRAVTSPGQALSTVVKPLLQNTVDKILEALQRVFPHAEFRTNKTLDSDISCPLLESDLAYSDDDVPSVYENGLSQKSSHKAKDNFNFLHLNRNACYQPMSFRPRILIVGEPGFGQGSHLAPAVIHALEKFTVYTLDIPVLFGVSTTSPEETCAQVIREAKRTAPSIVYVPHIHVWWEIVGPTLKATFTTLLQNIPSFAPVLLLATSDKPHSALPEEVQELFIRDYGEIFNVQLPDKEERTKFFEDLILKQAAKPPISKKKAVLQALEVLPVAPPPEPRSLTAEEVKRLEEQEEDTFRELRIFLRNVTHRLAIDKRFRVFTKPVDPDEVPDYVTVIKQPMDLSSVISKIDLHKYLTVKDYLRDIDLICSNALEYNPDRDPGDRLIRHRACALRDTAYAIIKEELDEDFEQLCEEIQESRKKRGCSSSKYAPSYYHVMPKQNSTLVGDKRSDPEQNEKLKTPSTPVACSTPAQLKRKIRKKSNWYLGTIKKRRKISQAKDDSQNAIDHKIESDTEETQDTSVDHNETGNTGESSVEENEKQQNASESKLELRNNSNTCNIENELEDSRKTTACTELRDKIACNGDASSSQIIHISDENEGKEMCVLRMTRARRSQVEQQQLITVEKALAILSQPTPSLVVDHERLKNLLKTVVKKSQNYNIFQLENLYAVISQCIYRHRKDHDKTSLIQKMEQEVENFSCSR
How it was run: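 15N–1H HSQC spectra of labelled ATAD2 bromodomain recorded with and without compound at 100 μM. Binding is judged from spectral changes.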

[2] = target: T1, ATPase family AAA domain-containing protein 2 (Homo sapiens); test: Displacement of SGRG-K(Ac)-GG-K(Ac)-GLG-K(Ac)-GGAKRHRKV-biotin) from His6/FLAG-tagged TEV fused ATAD2 bromodomain (981 to 1121 residues) (unknown origin) expressed in Escherichia coli BL21(DE3) cells at 10 uM after 30 mins by TR-FRET assay relative to control
[3] = target: T2, ATPase family AAA domain-containing protein 2 (Homo sapiens, UniProt Q6PL18); test: Displacement of SGRG-K(Ac)-GG-K(Ac)-GLG-K(Ac)-GGAKRHRKV-biotin) from His6/FLAG-tagged TEV fused ATAD2 bromodomain (981 to 1121 residues) (unknown origin) expressed in Escherichia coli BL21(DE3) cells after 30 mins by TR-FRET assay
T2 sequence (Q6PL18 whole entry): T1 sequence (whole entry)

[4] = target: Bromodomain-containing protein 4 (Homo sapiens, UniProt O60885, Y390A); test: Displacement of Alexa Fluor 647 labelled ligand from His6-tagged BRD4 BD1 (1 to 477 residues)/BD2 Y390A mutant (unknown origin) after 30 mins by TR-FRET assay
How it was run: (§1)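 BET selectivity by TR-FRET fluoroligand displacement. Uses tandem BET bromodomain constructs carrying a mutation in the non-assayed bromodomain.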

[5] = target: Bromodomain-containing protein 4 (Homo sapiens, UniProt O60885, Y97A); test: Displacement of Alexa Fluor 647 labelled ligand from His6-tagged BRD4 BD2 (1 to 477 residues)/BD1 Y97A mutant (unknown origin) after 30 mins by TR-FRET assay; how it was run: as §1
[6] = target: T2, ATPase family AAA domain-containing protein 2; test: (§2) Binding affinity to His6/FLAG-tagged TEV fused ATAD2 bromodomain (950 to 1148 residues) (unknown origin) expressed in Escherichia coli BL21(DE3) cells by surface plasmon resonance
How it was run: (§3)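 SPR screen of concentration–response up to 100 μM. Wild-type ATAD2 and a Y1021A/N1064A mutant lacking the acetyl-lysine binding motif were run in parallel. Hits were classed as binding, nonbinding or linear binding (nonsaturating response, calculated Kd above the top concentration).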

[7] = target: T2, ATPase family AAA domain-containing protein 2; test: Inhibition of ATAD2 bromodomain in human HUT78 chromatin lysate after 2 hrs by bromosphere competition binding assay
How it was run: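 Bromosphere chemoproteomic assay. Measures competitive inhibition of binding of endogenous full-length ATAD2 from Hut-78 cells.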

[8] = target: T1, ATPase family AAA domain-containing protein 2 (Homo sapiens); test: as §2; how it was run: as §3
[9] = target: T1, ATPase family AAA domain-containing protein 2 (Homo sapiens); test: Displacement of SGRG-K(Ac)-GG-K(Ac)-GLG-K(Ac)-GGAKRHRKV-biotin) from His6/FLAG-tagged TEV fused ATAD2 bromodomain (981 to 1121 residues) (unknown origin) expressed in Escherichia coli BL21(DE3) cells at 100 to 300 uM after 30 mins by TR-FRET assay relative to control

| Activity [1] | inhibition [2] | IC50 [3] | IC50 [4] | IC50 [5] | Kd [6] | pIC50 [3] | IC50 [7] | Activity [8] | Activity [9] | SMILES |
| --- | --- | --- | --- | --- | --- | --- | --- | --- | --- | --- |
| Active | 47% | 10 µM | > 50.1 µM | > 50.1 µM | 15.8 µM | – | – | – | – | O=C(CCNC1=NS(=O)(=O)c2ccccc21)Nc1ccc(Cl)c(S(=O)(=O)N2CCCC2)c1 |
| – | – | – | 10 µM | 31.6 µM | – | 5.9 | – | – | – | CC1(C2CC2)NC(=O)N(CC(=O)Nc2ccc(Cl)c(S(=O)(=O)N3CCCCC3)c2)C1=O (stereo in doubt; 18) |
| – | – | > 1000 µM | – | – | – | – | – | – | – | CCC(=O)Nc1ccc(F)c(S(=O)(=O)N2CCCCC2)c1 |
| Active | 33% | 10 µM | 5.01 µM | > 50.1 µM | 12.6 µM | – | – | – | – | Cc1ccc(C2(C)NC(=O)N(CC(=O)Nc3ccc(C)c(S(=O)(=O)N4CCCCC4)c3)C2=O)cc1 (centres undefined) |
| – | – | > 1000 µM | – | – | – | – | – | – | – | CCC(=O)Nc1ccc(N)c(S(=O)(=O)N2CCCCC2)c1 |
| – | – | > 1000 µM | – | – | – | – | – | – | – | CCC(=O)Nc1ccc(C(F)(F)F)c(S(=O)(=O)N2CCCCC2)c1 |
| – | – | > 100 µM | > 50.1 µM | 31.6 µM | – | – | – | – | – | CC1(C2CC2)NC(=O)N(CC(=O)Nc2cccc(S(=O)(=O)N3CCCCC3)c2)C1=O (racemic) |
| – | – | > 1000 µM | – | – | – | – | – | – | – | CCC(=O)Nc1ccc(O)c(S(=O)(=O)N2CCCCC2)c1 |
| Active | 29% | 31.6 µM | > 501 µM | 39.8 µM | 50.1 µM | – | – | – | – | CCN(CC)S(=O)(=O)c1cc(NC(=O)CN2C(=O)NC(C)(c3ccccc3)C2=O)ccc1C (centres undefined) |
| Active | 27% | > 100 µM | > 50.1 µM | 39.8 µM | 50.1 µM | – | – | – | – | O=C(CCNC(=O)c1ccccc1)Nc1ccc(Cl)c(S(=O)(=O)N2CCCCC2)c1 |
| – | – | 15.8 µM | – | – | – | – | – | – | – | CCC(=O)Nc1ccc(Br)c(S(=O)(=O)N2CCCCC2)c1 |
| Active | 77% | 1.26 µM | > 50.1 µM | > 50.1 µM | 6.31 µM | – | 15.8 µM | – | – | Cc1[nH]c(=O)c(C#N)c(C)c1CCC(=O)Nc1ccc(Cl)c(S(=O)(=O)N2CCCCC2)c1 |
| Active | 30% | 50.1 µM | > 501 µM | > 501 µM | 50.1 µM | – | – | – | – | Cc1ccc(NC(=O)CN2C(=O)CN(C)C2=O)cc1S(=O)(=O)N1CCCCC1 |
| – | – | > 1000 µM | – | – | – | – | – | – | – | CCC(=O)Nc1ccc(CC)c(S(=O)(=O)N2CCCCC2)c1 |
| – | – | > 100 µM | > 50.1 µM | > 50.1 µM | – | – | – | – | – | COc1ccc(NC(=O)CN2C(=O)NC(C)(C3CC3)C2=O)cc1S(=O)(=O)N1CCCCC1 (racemic) |
| Active | 61% | 7.94 µM | > 50.1 µM | > 50.1 µM | 15.8 µM | – | – | – | – | Cc1ccc(NC(=O)CN2C(=O)NC3(CCc4ccccc43)C2=O)cc1S(=O)(=O)N1CCCCC1 (centres undefined) |

| Activity [1] | inhibition [2] | IC50 [3] | IC50 [4] | IC50 [5] | Kd [6] | pIC50 [3] | IC50 [7] | Activity [8] | Activity [9] | SMILES |
| --- | --- | --- | --- | --- | --- | --- | --- | --- | --- | --- |
| Active | 18% | > 100 µM | > 50.1 µM | > 50.1 µM | – | – | – | Active | – | Cc1ccc(NC(=O)CN2C(=O)NC(Cc3ccccc3)C2=O)cc1S(=O)(=O)N1CCCCC1 (centres undefined) |
| – | – | 79.4 µM | – | – | – | – | – | – | 45 to 55% | CCC(=O)Nc1ccc(Cl)c(S(=O)(=O)N2CCCCC2)c1 |
| Active | 52% | 5.01 µM | > 50.1 µM | > 50.1 µM | 7.94 µM | – | – | – | – | CN(C)S(=O)(=O)c1cc(NC(=O)CN2C(=O)NC3(CCCc4ccccc43)C2=O)ccc1Cl (centres undefined) |
| Active | 48% | 3.16 µM | > 50.1 µM | > 50.1 µM | – | – | – | Active | – | O=C(CN1C(=O)NC(CCc2ccccc2)C1=O)Nc1ccc(Cl)c(S(=O)(=O)N2CCCCC2)c1 (centres undefined) |
| Active | 79% | – | – | – | – | – | – | – | – | CC1(C2CC2)NC(=O)N(CC(=O)Nc2ccc(Cl)c(S(=O)(=O)N3CCCCC3)c2)C1=O (racemic) [listing 1 of 2 here] |
| Active | 58% | 10 µM | > 50.1 µM | > 50.1 µM | 7.94 µM | – | – | – | – | Cc1ccc(NC(=O)CN2C(=O)NC(C)(C)C2=O)cc1S(=O)(=O)N1CCCCCC1 |
| – | – | 1.26 µM | > 50.1 µM | 50.1 µM | 2 µM | – | 15.8 µM | – | – | CC1(C2CC2)NC(=O)N(CC(=O)Nc2ccc(Cl)c(S(=O)(=O)N3CCCCC3)c2)C1=O (racemic) [listing 2 of 2 here] |
| – | – | 10 µM | > 50.1 µM | 25.1 µM | – | – | – | – | – | CC1(C2CC2)NC(=O)N(CC(=O)Nc2ccc(C(F)(F)F)c(S(=O)(=O)N3CCCCC3)c2)C1=O (racemic) |
| Active | 30 to 40% | 10 µM | > 50.1 µM | > 50.1 µM | 15.8 µM | – | – | – | – | CSCCC1NC(=O)N(CC(=O)Nc2ccc(Cl)c(S(=O)(=O)N3CCOCC3)c2)C1=O (centres undefined) |
| Active | 29% | > 100 µM | > 50.1 µM | > 50.1 µM | – | – | – | Active | – | O=C(CNC(=O)C1CCCCC1)Nc1ccc(Cl)c(S(=O)(=O)N2CCCCC2)c1 |
| – | – | – | > 50.1 µM | > 50.1 µM | – | 5.9 | – | – | – | CC1(C2CC2)NC(=O)N(CC(=O)Nc2ccc(Cl)c(S(=O)(=O)N3CCCCC3)c2)C1=O (stereo in doubt; 19) |
| Active | 52% | 12.6 µM | > 50.1 µM | > 50.1 µM | 20 µM | – | – | – | – | Cc1ccc(NC(=O)CN2C(=O)NC(C)(C3CC3)C2=O)cc1S(=O)(=O)N1CCCCC1 (centres undefined) |
| Active | 39% | 12.6 µM | > 50.1 µM | > 50.1 µM | 31.6 µM | – | 39.8 µM | – | – | Cc1ccccc1C(=O)NCC(=O)Nc1ccc(C)c(S(=O)(=O)N2CCCCCC2)c1 |
| – | – | > 1000 µM | – | – | – | – | – | – | – | CCC(=O)Nc1ccc(OC)c(S(=O)(=O)N2CCCCC2)c1 |
| – | – | > 1000 µM | – | – | – | – | – | – | – | CCC(=O)Nc1ccc(C#N)c(S(=O)(=O)N2CCCCC2)c1 |
